Laboratory results taken from the EternaBench riboswitch data.

Test system: MS2 coat protein
Assay: apparent Kd, MS2 coat protein; higher = weaker binding; RNA-MaP array; FMN 200 µM where present
Method in brief: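 Designs were transcribed by stalled E. coli RNA polymerase on Illumina sequencing-chip clusters. They were titrated with SNAP-549-labelled MS2 coat protein from 0.7 or 1.5 nM, doubling to 3 µM, in 100 mM Tris-HCl pH 7.5, 80 mM KCl, 4 mM MgCl2, BSA, DTT, yeast tRNA and Tween-20, without and then with constant ligand. The apparent Kd is the median of filtered per-cluster fits after normalisation of green signal to red-channel RNA signal and control-cluster median Fmax.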

[1] = designed as: ON switch for flavin mononucleotide, no ligand
[2] = ligand present: flavin mononucleotide, designed as: ON switch for flavin mononucleotide
[3] = designed as: OFF switch for flavin mononucleotide, no ligand
[4] = ligand present: flavin mononucleotide, designed as: OFF switch for flavin mononucleotide

| Sequence | apparent Kd [1] [nM] | apparent Kd [2] [nM] | apparent Kd [3] [nM] | apparent Kd [4] [nM] |
| --- | --- | --- | --- | --- |
| ACAGAGCCUGACAUGAGGAUCACCCAUGUUAGAUUGUUAUGUUAGGAUAUUGUCUAGCAACUAGACAAGAAGGGAUGCUCUGUG | 20.1 | 14.3 |  |  |
| GAAUAAUAGAUCCAAUAUAUCUACAUGAGGAUCACCCAUGUGCAGGAUAUGCUAAAAUUUAAUAAGCAGAAGGGCAAGAACGGC |  |  | 54.7 | 138 |
| GGAUAGUGUCGUUAUCCGUAGCGAACAUGAGGAUCACCCAUGUAGGAUAUGUUAUUAAACUAAUAACAGAAGGGCGUUGGUCUC |  |  | 121 | 147 |
| UCGUAUAAGGGCAUUACACAUGAGGAUCACCCAUGUACGUUAGAGGAUAUGCAUUCCAGUUGAACGUAGAAGGCUAGAGAAGGG |  |  | 132 | 129 |
| GGAUCGAGUGUGAGGAUAUACCUAUGGAUACAUAGGUAGAAGGCACAUGAGGAUCACCCAUGUGUUCCCGGUCC |  |  | 43.4 | 368 |
| CGAGUACAUGAGGAUCACCCAUGUUAUGAAUUGUCAGGAUAUGGGUAUUGGUGACAUGCGCCAGAAGGGACGUCUG | 232 | 124 |  |  |
| CGAUGACACAGUCAUCCAAUACGAACAUGAGGAUCACCCAUGUAGGAUAUGGUACUCACAGAGUAGCAGAAGGACAUGUGCCUU |  |  | 72.8 | 158 |
| UAUUAUUUAUGAUAUUAUGACAGUAGAAGGCUAUACAUGUUGAUACAUGAGGAUCACCCAUGUAUAGAGGAUAUAUACAUAAAU |  |  | 1010 | 884 |
| UUAUUAUAUGUAGGAUAUGCAUAUUAUUAUUAUGCAGAAGGACAUGAGGAUCACCCAUGUAUGUUAUUAUUAUAUAUUAUAUAU |  |  | 26.1 | 34.7 |
| CCACCCUGAGGAUAUCCACCCUCAUACAUGAGGAUCACCCAUGUUCAUCCCUGAGUACCCGGAGAAGGCAGAUUUC |  |  | 87.7 | 57.9 |
| GGCCCGGGAGGAUAUACAUGAGGAUCACCCAUGUGCUUGAGCUUGAUCGAGUUCGAGUGUAGAAGGCCCGGGCC |  |  | 14 | 21.8 |
| AUAAUUUUAUAAUUCUUUUUAUUCAGAAGGCAUAACAUGAGGAUCACCCAUGUAAAUUAAUGUUAUGAGGAUAUGAUUUGGUUA |  |  | 22.5 | 118 |
| GCGUUGAACGAGAAGGCCAAUACAUGAGGAUCACCCAUGUUUAGAUGUUUUGGAGGAUAUCGUACGUAGUCAAAAGAGCAACGC |  |  | 11.3 | 10.2 |
| UGGUACUAGGGAGGAUAUGGGAAGAUACAUGAGGAUCACCCAUGUUUUAGAAUGCCGAGAGGCAACUAGAAGGCCCUAGUACCU | 1110 | 74.5 |  |  |
| AAAAAGUCAGGAUAUACAAAAGUGCGAAAGCACAAAAGGAAACAUGAGGAUCACCCAUGUAGAAGGGACAAGAA |  |  | 32.6 | 27.5 |
| GCGUUACAUGAGGAUCACCCAUGUGAGGAUAUGGUUCGGUACUGUCCUGUCGCGUACUCCAGAAGGCACGUGUG |  |  | 47.6 | 104 |
| AUUAUGUAAGGAUAUCUUACAUGUGACUUCGGUCACUGUUAAGAGAAGGUACAUGAGGAUCACCCAUGUAGAAC |  |  | 18.7 | 28.7 |
| AUCAGCUCGUCAGGAUAUACGUCACUGCGUCAGCAGCGUGGUAAGAUCACAUGAGGAUCACCCAUGUAGAAGGGACGAGCUGAU |  |  | 25.7 | 336 |
| GCCUCACAUGAGGAUCACCCAUGUCAGGAUAUAGGAGACGGUAGCUUUGCUGCCAUCGCUAGAAGGGACUGGCU |  |  | 68.2 | 111 |
| UUUUGGCGGGCAGGAUAUACUAAGACAUGAGGAUCACCCAUGUACUUGCAAGAUGUCCGUGUCGAGUAGAAGGGCCAAGCUAUA |  |  | 4.97 | 7.8 |
| GUUAAGGUAGGAUAUACGAUAAUAUAGGGUAGAUAUAUAACACAUGAGGAUCACCCAUGUAGAAGGACCAAUUG |  |  | 30.2 | 85.7 |
| GGGAGACAUGAGGAUCACCCAUGUGAAAACGUGCGAGGAUAUCAAUGGAAACCAUACUGUUGAGAAGGCGUUUGUC | 100 | 55 |  |  |
| AUAUAUAUAUCAGGAUAUGGACAGGCCUGUUCGUAUUAAGACAGUAACAUGAGGAUCACCCAUGUCCAGAAGGGAUAUAUAUAU |  |  | 83.9 | 50 |
| UUUUUGUCAGGAUAUGACUAGAUGCACGUUAGUGCAUCUACUUAGAAGGGACAUGAGGAUCACCCAUGUAUUCC |  |  | 29.8 | 24.3 |
| GUGAGGUCAGGAUAUGCAUGGCGGGACUUGCGUCGUGGCGUGGAGAAGGGACAUGAGGAUCACCCAUGUGGAGG |  |  | 115 | 95 |
| GCGGUUACGGUUGGCACUUAGCGAGAGGAUAUGGUAAGCUGGACAUGAGGAUCACCCAUGUACUAUCAGAAGGCUCGAGCACGC | 7.94 | 9.15 |  |  |
| CGAUGAGGUGUGAGGAUAUCGUGUUCGAAAGAACGUGAGAAGGCACAUGAGGAUCACCCAUGUCAACCUUGUCG |  |  | 17.3 | 15.6 |
| UGUCAUAUAUAGAAGGGUAGUAGGGUUUUACAUGAGGAUCACCCAUGUAUUAUAGGAUAUGUGUAUAGUUUUUAUUCAAGUAUA |  |  | 32.8 | 25.4 |

| Sequence | apparent Kd [1] [nM] | apparent Kd [2] [nM] | apparent Kd [3] [nM] | apparent Kd [4] [nM] |
| --- | --- | --- | --- | --- |
| AUACCACGAGGAUAUCGUCUAUUUCACAUGAGGAUCACCCAUGUUAUCUUUGUUUUGUUUCGAGAAGGCGUGUUUU |  |  | 30.9 | 20.9 |
| GGAUCGAUGUAGAAGGCUGUCUUAAAAUAGGACAGAGGAUAUACAUGAGGAUCACCCAUGUACUCCUUUAAAAUGAUCCAAAUA |  |  | 5.81 | 9.65 |
| GUGCUUGUCGAAGGAUAUGGUUACAUGAGGAUCACCCAUGUUAUGCUUGGUUACUUGUUUAGUUUCCAGAAGGUCGAUUAGUUG |  |  | 53.4 | 163 |
| UGAUCGAAAGAUCAUAGAUUCUGGCAGGAUAUGCAGUAGUUUUAAUUUACAUGAGGAUCACCCAUGUAGAAGGGCUAGAGUCUA |  |  | 6.33 | 7.4 |
| AUAAUGAGAGGAUAUACAUGAGGAUCACCCAUGUAAUUAACACGGCGAGCUCCAAUACGUAGAAGGCUCAUUUA |  |  | 49.2 | 35 |
| AAAACAUACCGAGGAUAUUCAUAUAAUAAAUAAACAUGAGGAUCACCCAUGUGGCAAAAGCCUAGGGAGAAGGCGGAAUGCUAA | 36 | 22.4 |  |  |
| GCUGACGAUGUAGGAUAUCUCGACGAUAAGUCGAGAGAAGGACAUGAGGAUCACCCAUGUAAAACUCCGUCAGCGAGGAAACUC |  |  | 16.3 | 17.8 |
| CACUGCAAUGUAGGAUAUCGACUGGAAUACAGUCGAGAAGGACAUGAGGAUCACCCAUGUCAUCCUAAUAAUAAAUAAGCAGUG |  |  | 14.4 | 19.5 |
| AAGCUGGUAGGAUAUGCUAGGGCGACUAAUGCGCCGAUAGUACAUGAGGAUCACCCAUGUAGAAGGGCCAGAAA |  |  | 24.3 | 18.4 |
| UUGUGCAAAGGAUAUACGUCCGACCUCGUGGAACUGAGAAUACAUGAGGAUCACCCAUGUAGAAGGUUGCCGAG |  |  | 11.7 | 15.1 |
| GGUGCGUUUGUGAGGAUAUGCUGGUCCUUGGUUCGGCAGAAGGCACAUGAGGAUCACCCAUGUGGUGUCGUGCC |  |  | 35.1 | 77.5 |
| GCUGGGUAGGCAGGAUAUCCUCGCGCAAACACAUGAGGAUCACCCAUGUACACAAAACGUGAUAUGGAGAAGGGCUGACCCACA | 33.2 | 6.68 |  |  |
| ACAUGAGGAUCACCCAUGUAUUUGUAGGAUAUACUGUAUUGUUUAUUACUCUAAUUAAUAUGUUUGUAGAAGGACAUUGCAUGA |  |  | 8.39 | 9.86 |
| UAAGACUAGCAUUGGUAUCUCCACAUGAGGAUCACCCAUGUCUAGGAUAUGAGCAGCAAAGCUGCUUAGAAGGAGACGCUAGUC |  |  | 8.47 | 12.6 |
| CGUGCGUAUGUGAGGAUAUGCUGGUCCUUGGCUCGGCAGAAGGCACAUGAGGAUCACCCAUGUGGUGUCGUACA |  |  | 78.2 | 156 |
| UCUGCCGCCGUGAGGAUAUGCCCAAAGAAAAGCGGGCAGAAGGCACAUGAGGAUCACCCAUGUCCCGCGGUUUU |  |  | 18 | 38.4 |
| GGAUUACAUGAGGAUCACCCAUGUAGAAGGCGCCUGGGAGACCAGCGCGAGGUAGAAGACCCGGGCGAGGAUAUACAGGAGGGC |  |  | 25.5 | 56.4 |
| GGAUGACAUAGUCAUCCUUAACGAACAUGAGGAUCACCCAUGUAGGAUAUGCUACUCAAAGAGUAGCAGAAGGGUAUGUGUCUU |  |  | 53.6 | 56.3 |
| GUAGCAUAAUCAGGAUAUUCAGAGAAUAAAUAAACAUGAGGAUCACCCAUGUGGCGAAAGCCUAGGGAGAAGGGAUAAUGCUAC | 118 | 24.8 |  |  |
| UUGGACGUCGUAGGAUAUGUAGCAUAUUCCUACAUGAGGAUCACCCAUGUUGACAUGGAAGAAGGACAGAAGGACGAUGUCCAU | 5.61 | 5.36 |  |  |
| ACAUGAGGAUCACCCAUGUUCACAUAGGAUAUUGAUUUUAUUGGUUUUAGAAUAGUAAUUAAACUCAAGAAGGAUGCCAGUUGU | 10.7 | 8.78 |  |  |
| UCCUAACAUGAGGAUCACCCAUGUCAGGAUAUGAUACUAUGUACUUCGGUACAUAGUAUCAGAAGGGACAUCCU |  |  | 15.3 | 16.6 |
| UUAAUUUUAUGAUAUUAUGACAUUAGAAGGCUGUACAUGUUGAUACAUGAGGAUCACCCAUGUAUAGAGGAUAUAGACAAUUUU |  |  | 32.4 | 63.9 |
| GGAUAGGACAGAGGAUAUACAGAUAGGAUCUACUAUCAAACAGUCCUAACAUGAGGAUCACCCAUGUAGAAGGCUGUCCUAUCG |  |  | 21.7 | 80.3 |
| AAGAAGACAGGAUAUACAUGAAAGAAAGAAAAGAAAAGAAAACAUGAGGAUCACCCAUGUAGAAGGGUCAAGAA |  |  | 46.5 | 59.2 |
| AAUAAGUGAGGAUAUACGAAAUAAAUAAAUAAAUAAAUAAAGUAGAAGGCACAUGAGGAUCACCCAUGUAAUAA |  |  | 34.6 | 29 |
| GUCAGCUCGUGAGGAUAUACAACACUGCUUCGGCAGUGUAUUAAGAUCACAUGAGGAUCACCCAUGUAGAAGGCACGAGCAGAU |  |  | 13.4 | 258 |
